Series [1] is described as follows: AUClast in CD-1 mouse at 1 mg/kg, iv administered as single dose measured up to 24 hrs. In kind it is ADME, organism-based. Further details: route intravenous, dose 1 mg/kg, time <=24. The settings on record: in vivo. The method in brief: (§1)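 Male CD-1 mice, 6–8 weeks old, single dose by tail vein (1 mg/kg, 3% NMP/45% PEG300/12% ethanol/40% water) or oral gavage (5 mg/kg, 5% NMP/95% PEG300). Retro-orbital plasma sampled 0.083 (iv only) to 24 h, n=3/timepoint, and analysed by HPLC/MS/MS. Non-compartmental analysis. Half-life taken from the terminal phase using ≥3 non-zero points after Tmax.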

A short description of series [2]: Half life in CD-1 mouse at 1 mg/kg, iv administered as single dose measured up to 24 hrs. In kind it is ADME, organism-based. The settings on record: CD-1, mouse, in vivo. The gist of the method: as §1
A short description of series [3]: In vivo modulation of gamma secretase transgenic Tg2576 mouse overexpressing human APP harboring K595N/M596L Swedish double mutant assessed as reduction in brain amyloid beta42 level at 50 mg/kg, po administered via gavage for 14 consecutive days and measured after 4 hrs post last dose on day 14 by meso scale discovery relative to control. Further details: scale not given: the % may be the effect or the level left. The settings on record: time 14 day. In kind it is functional. The gist of the method:
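Female Tg2576 mice, 5–6 months old (n=12/dose), dosed daily by oral gavage for 14 days with vehicle (5% NMP/95% PEG300) or 50 mg/kg test article. Killed 4 h post final dose; brain and plasma Aβ38/40/42 measured by Meso Scale multiplex (SECTOR Imager 6000). Percent reduction versus vehicle; mean ± SEM, ANOVA.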

Series [4] in a line: AUClast in CD-1 mouse at 5 mg/kg, po administered as single dose measured up to 24 hrs. In kind it is ADME, organism-based. Also noted: route oral, dose 5 mg/kg, time <=24. To be noted: in vivo. The method in brief: as §1
A short description of series [5]: Metabolic stability in mouse liver microsomes assessed as parent compound remaining at 1 uM incubated for 30 mins. In kind it is ADME, Microsome. The settings on record: 0.5 h. The gist of the method: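 Test compound at 1 μM incubated 30 min with human, rat or mouse liver microsomes (1 mg/mL); parent remaining expressed as %.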

Regarding `CCn1nc2c(c1Nc1nc(-c3ccc(-n4cnc(C)c4)c(OC)n3)cs1)CCC2`, the AUClast in series [1] came out at 376 ng·h/mL; in series [4], 1205 ng·h/mL. The compound further returned a half-life in series [2] of 42 min. Also, the Activity in series [3] is 23%.

Regarding `COc1nc(-c2csc(Nc3c4c(nn3CCF)CCCC4)n2)ccc1-n1cnc(C)c1`, in series [5], the Stabilty came out at 100%.
